According to ChEMBL document CHEMBL3407346, “Design, synthesis, and biological evaluation of sulfonyl acrylonitriles as novel inhibitors of cancer metastasis and spread” (J Med Chem, 2015):
Activity calls are given as the source filed them. The calls are words filed in the database; no cut-off is given here.

Tests used:
HT-29 [1] = test: Reduction of cellular GSH level in human HT-29 cells incubated for 30 mins followed by co-culturing with human mesothelial cells measured after 5 hrs by […]; assay type: functional, cell-based
A2780 [2] = test: Cytotoxicity against human A2780 cells co-cultured with human mesothelial cells at 10 uM after 4 hrs by firefly luciferase assay relative to control; assay type: functional
Outline: (§1)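 Co-culture of luciferase-transduced cancer cells (puromycin/G418-selected retroviral pLuc) with confluent human mesothelial monolayers. Suspended cancer cells plus 10 µM compound (final) or DMSO were overlaid for 4 h. Non-adherent cells were washed off and surviving adherent cells quantified by firefly luciferase luminescence. Efficacy = treated/DMSO luminescence ratio; mean±SEM, n=3.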

[3] = Glutathione reactivity assessed as reduction in detectable GSH level by Ellman's reagent-based assay
Outline: (§2)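 Glutathione was measured with a commercial kit per the manufacturer's instructions, with TNB production rate proportional to GSH. Cell-free GSH was tested with compounds, and HT-29 luciferase cell lysates were assayed after compound exposure.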

[4] = Cytotoxicity against human BxPC3 cells co-cultured with human mesothelial cells at 10 uM after 4 hrs by firefly luciferase assay relative to control; assay type: functional, BXPC-3; outline: as §1
[5] = Cytotoxicity against human SU86 cells co-cultured with human mesothelial cells at 10 uM after 4 hrs by firefly luciferase assay relative to control; assay type: functional; outline: as §1
[6] = Cytotoxicity against human SKOV3 cells co-cultured with human mesothelial cells at 10 uM after 4 hrs by firefly luciferase assay relative to control; assay type: functional, SK-OV-3; outline: as §1
Mus musculus [7] = test: Toxicity in athymic nu/nu mouse xenografted with human A2780 cells assessed as weight loss at 5 mg/kg, ip administered thrice a week for 14 days; assay type: organism-based; design: dose 5 mg/kg, route intraperitoneal; conditions: in vivo, 336 h
A2780 [8] = test: Inhibition of peritoneal carcinomatosis of human A2780 cells in athymic nu/nu mouse at 5 mg/kg, ip administered thrice a week for 14 days by luciferase reporter assay relative to vehicle-treated control; assay type: functional, organism-based; design: dose 5 mg/kg
Outline: (§3)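 Athymic female nu/nu mice, 5 weeks old, received 5 mg/kg compound or vehicle (80% PEG400:20% ethanol) IP 4 h before IP injection of 1.5×10⁶ A2780-luc or 2×10⁶ SKOV3-luc cells, n=7 per arm. Dosing continued IP three times a week for 14 days. Tumour burden was imaged weekly by abdominal bioluminescence after IP D-luciferin/ketamine/xylazine; mean±SEM, unpaired t-test vs vehicle.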

Mus musculus [9] = test: Toxicity in athymic nu/nu mouse xenografted with human SKOV3 cells assessed as weight loss at 5 mg/kg, ip administered thrice a week for 14 days; assay type: organism-based, SK-OV-3; design: dose 5 mg/kg, route intraperitoneal; conditions: in vivo, 336 h
SK-OV-3 = test: Inhibition of peritoneal carcinomatosis of human SKOV3 cells in athymic nu/nu mouse at 5 mg/kg, ip administered thrice a week for 14 days by luciferase reporter assay relative to vehicle-treated control; assay type: functional, organism-based; design: dose 5 mg/kg; outline: as §3
A2780 [10] = test: Induction of apoptosis in human A2780 cells assessed as increased cellular levels of cleaved caspase 3 at 5 uM after 4 hrs by immunoblot analysis; assay type: functional, cell-based
Outline: (§4)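 A2780 cells were suspended and allowed to adhere for 4 h with DMSO or test compound (5 µM in DMSO). Cells were collected and lysed, lysates normalised for total protein, and cleaved PARP and cleaved caspase 3 detected by immunoblot with actin as loading control. A sulfide analog served as negative control.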

[11] = Cytotoxicity against human SKOV3 cells co-cultured with human mesothelial cells after 4 hrs by firefly luciferase assay relative to control; assay type: functional, cell-based; conditions: SK-OV-3, 4 h
Outline: (§5)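 Luciferase-expressing cancer cells in suspension were treated with a series of compound concentrations or DMSO, overlaid on confluent human mesothelial monolayers for 4 h, and washed to remove non-adherent cells. Surviving adherent cells were read by luciferase luminescence relative to vehicle, and EC50 was derived from the concentration series.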

A2780 [12] = test: Induction of apoptosis in human A2780 cells assessed as increased cellular levels of cleaved PARP at 5 uM after 4 hrs by immunoblot analysis; assay type: functional, cell-based; outline: as §4
[13] = Antitumor activity against human MIAPaCa2 cells xenografted in ip dosed Ncr-Nu/Nu mouse assessed as metastases administered on day 1, 3, 5, 7 and measured after 8 weeks by fluorescent imaging analysis (reference value: 40%); assay type: functional, MIA PaCa-2
Outline: (§6)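 Orthotopic pancreatic model in male NCr-Nu/Nu nude mice, 6-8 wk old. 1×10⁶ RFP-expressing MiaPaCa-2 cells in soluble ECM were injected into the pancreatic tail. Tumour resected with distal pancreatectomy, with no residual disease confirmed by intraoperative RFP imaging. Compound or vehicle (4:1 PEG400:EtOH) given IP at surgery and on days 3, 5 and 7. Local and metastatic recurrence scored by fluorescent imaging after 8 weeks.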

[14] = Antimetastatic activity against human MIAPaCa2 cells xenografted in ip dosed Ncr-Nu/Nu mouse assessed as total recurrence administered on day 1, 3, 5, 7 and measured after 8 weeks by fluorescent imaging analysis (reference value: 67%); assay type: functional, MIA PaCa-2; outline: as §6
[15] = Cytotoxicity against human SU86 cells co-cultured with human mesothelial cells after 4 hrs by firefly luciferase assay relative to control; assay type: functional, cell-based; outline: as §5
[16] = Cytotoxicity against human BxPC3 cells co-cultured with human mesothelial cells after 4 hrs by firefly luciferase assay relative to control; assay type: functional, cell-based; conditions: BXPC-3, 4 h; outline: as §5
A2780 [17] = test: Cytotoxicity against human A2780 cells co-cultured with human mesothelial cells after 4 hrs by firefly luciferase assay relative to control; assay type: functional, cell-based; conditions: A2780, 4 h; outline: as §5
[18] = Antimetastatic activity against human MIAPaCa2 cells xenografted in ip dosed Ncr-Nu/Nu mouse assessed as local recurrence administered on day 1, 3, 5, 7 and measured after 8 weeks by fluorescent imaging analysis (reference value: 60%); assay type: functional, MIA PaCa-2; outline: as §6
HT-29 [19] = test: Induction of apoptosis in human HT-29 cells using compound pre-mixed with NAC; assay type: functional, cell-based
HT-29 [20] = test: Induction of apoptosis in human HT-29 cells at 10 uM incubated for 30 mins followed by coculturing with human mesothelial cells for 5 hrs by firefly luciferase assay in presence of NAC; assay type: functional, cell-based
Outline: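 Firefly luciferase-expressing HT-29 cells were incubated 30 min with compound plus vehicle (water) or 680 µM N-acetylcysteine, trypsin-suspended, and co-cultured 5 h on human mesothelial monolayers with compound and NAC. Surviving adherent cells were detected by luciferase luminescence; mean light output ±SEM.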

HT-29 [21] = test: Reduction of cellular GSH level in human HT-29 cells after 24 hrs by […]; assay type: functional, cell-based; outline: as §2
HT-29 [22] = test: Cytotoxicity against human HT-29 cells co-cultured with human mesothelial cells at 50 to 200 uM preincubated for 24 hrs followed by co-culturing measured after 4 hrs by firefly luciferase assay relative to control; assay type: functional, cell-based; conditions: in the assay text read “after 5 hrs” for “after 4 hrs”
Outline: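 Luciferase-expressing HT-29 cells were pretreated 24 h with water or various BSO concentrations, trypsin-suspended, then overlaid on confluent human mesothelial monolayers with compound and BSO for 5 h. Non-adherent cells were washed off and survivors read by luciferase luminescence.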

Row | Structure (SMILES) | Activity (HT-29 [1]) | Ratio (A2780 [2]) | Activity [3] | Ratio [4] | Ratio [5] | Ratio [6] | Activity (Mus musculus [7]) | inhibition (A2780 [8]) | Activity (Mus musculus [9]) | inhibition (SK-OV-3) | Activity (A2780 [10]) | EC50 [11] | Activity (A2780 [12]) | Activity [13] | Activity [14] | EC50 [15] | EC50 [16] | EC50 (A2780 [17]) | Activity [18] | other results
1 | CN(Cc1ccccc1)C(=O)C(C)(C)c1ccc(S(=O)(=O)/C=C/C#N)cc1 | Active | 0.06 | Active | 0.12 | 0.24 | 0.5 | – | – | – | – | – | – | – | – | – | – | – | – | – | –
2 | N#C/C=C/S(=O)(=O)c1ccc(C2(C(=O)NC3CCCCC3)CCC2)cc1 | – | 0.09 | – | 0.18 | 0.32 | 0.33 | Non-toxic | Active | Non-toxic | Active | Active | 7.4 µM | Active | 20% | 40% | 8 µM | 3.6 µM | 3.1 µM | 30% | –
3 | CC(C)(C)c1ccc(S(=O)(=O)/C=C/C#N)cc1 [BAY-11-7085] | Active | 0.04 | Active | 0.07 | 0.13 | 0.32 | Non-toxic | Active | Non-toxic | Active | Active | 5 µM | Active | 31% | 38% | 5.9 µM | 3.5 µM | 2.6 µM | 31% | Activity (HT-29 [19]): inactive; Activity (HT-29 [20]): inactive
4 | Cc1ccc2oc(C(C)(C)c3ccc(S(=O)(=O)/C=C/C#N)cc3)nc2c1 | – | 0.1 | – | 0.09 | 0.2 | 0.17 | – | – | – | – | – | 5.6 µM | – | 10% | 50% | 7.3 µM | 3.5 µM | 2.1 µM | 40% | –
5 | C=CS(=O)(=O)c1ccc(C(C)(C)C)cc1 | inactive | – | inactive | – | – | – | – | – | – | – | – | – | – | – | – | – | – | – | – | –
6 | CC(C)(C(=O)NCc1ccc(F)cc1)c1ccc(S(=O)(=O)/C=C/C#N)cc1 | Active | 0.11 | Active | 0.23 | 0.18 | 0.6 | – | – | – | – | – | – | – | – | – | – | – | – | – | –
7 | CC(C)(c1ccc(S(=O)(=O)/C=C/C#N)cc1)c1nc2ccccc2o1 | – | 0.01 | – | 0.24 | 0.29 | 0.17 | Non-toxic | Active | Non-toxic | Active | Active | 5.4 µM | Active | – | – | 6.5 µM | 3.1 µM | 2.2 µM | – | –
8 | CC(C)(C)c1ccc(S/C=C/C#N)cc1 | – | – | – | – | – | – | – | – | – | – | inactive | – | inactive | – | – | – | – | – | – | –
9 | CCCCS(=N)(=O)CC[C@H](N)C(=O)O (stereo partly drawn) | – | – | – | – | – | – | – | – | – | – | – | – | – | – | – | – | – | – | – | Activity (HT-29 [21]): Active; Activity (HT-29 [22]): inactive
10 | Cc1ccc(O)c(NC(=O)COc2ccc(S(=O)(=O)/C=C/C#N)cc2C(C)(C)C)c1 | – | 0.05 | – | 0.1 | 0.38 | 0.24 | – | – | – | – | – | 6.6 µM | – | – | – | 8 µM | 3.8 µM | 2.4 µM | – | –
11 | CC(C)(C)c1cc(S(=O)(=O)/C=C/C#N)ccc1OCC(=O)NC1CCCCC1 | – | 0.01 | – | 0.09 | 0.21 | 0.19 | Non-toxic | Active | Non-toxic | Active | Active | 6.1 µM | Active | – | – | 6.6 µM | 3.4 µM | 2.6 µM | – | –
12 | CC(C)(C(=O)NCc1ccccc1)c1ccc(S(=O)(=O)/C=C/C#N)cc1 | – | 0.1 | – | 0.16 | 0.21 | 0.52 | Non-toxic | Active | Non-toxic | Active | Active | 8.7 µM | Active | 6% | 6% | 7.4 µM | 3.7 µM | 3 µM | 6% | –
13 | CC(C)(c1ccc(S(=O)(=O)/C=C/C#N)cc1)c1nnc(-c2ccccc2)o1 | – | 0.06 | – | 0.24 | 0.45 | 0.25 | – | – | – | – | – | 5.7 µM | – | 0% | 45% | 6.2 µM | 3.1 µM | 2.6 µM | 45% | –
14 | C/C=C/S(=O)(=O)c1ccc(C(C)(C)C)cc1 | inactive | – | inactive | – | – | – | – | – | – | – | – | – | – | – | – | – | – | – | – | –
